From ChEMBL document CHEMBL1949601, “γ-Carbolines: a novel class of cannabinoid agonists with high aqueous solubility and restricted CNS penetration” (Bioorg Med Chem Lett, 2012)

Assays:
[1] = target: Pyroglutamylated RF-amide peptide receptor (Rattus norvegicus) (UniProt P83858); experiment: Activity at rat GPR103 receptor at 10 uM
[2] = target: Muscarinic acetylcholine receptor M2 (Homo sapiens) (UniProt P08172); experiment: Activity at human M2 receptor at 10 uM
[3] = Ratio of drug uptake in brain to plasma of mouse; format: ADME, cell-free; details: read-out: BPR
Procedure, shortened: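 Compound given sc or po; blood and brain sampled 30 or 60 min post-dose; total plasma and brain concentrations by protein precipitation (brain homogenised) and LC–MS/MS; brain values corrected for 2% blood contamination; brain/plasma ratio calculated.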

Cytochrome P450 2C9 = Cytochrome P450 2C9 (Homo sapiens, UniProt P11712); experiment: Inhibition of CYP2C9; format: ADME
[4] = target: Kappa-type opioid receptor (Homo sapiens, UniProt P41145); experiment: Inhibition of human KOR
[5] = target: Type-1 angiotensin II receptor (Homo sapiens) (UniProt P30556); experiment: Activity at human AT1 receptor at 10 uM
[6] = target: Neuromedin-K receptor (Homo sapiens) (UniProt P29371); experiment: Activity at human NK3 receptor at 10 uM
Cytochrome P450 3A4 = Cytochrome P450 3A4 (Homo sapiens, UniProt P08684); experiment: Inhibition of CYP3A4; format: ADME
Cytochrome P450 1A2 = Cytochrome P450 1A2 (Homo sapiens, UniProt P05177); experiment: Inhibition of CYP1A2; format: ADME
[7] = target: C-C chemokine receptor type 5 (Homo sapiens) (UniProt P51681); experiment: Activity at human CCR5 at 10 uM
[8] = target: Angiotensin-converting enzyme (Homo sapiens) (UniProt P12821); experiment: Activity of human ACE at 10 uM
[9] = target: Adrenergic receptor alpha-1 (Rattus norvegicus) (UniProt P15823+P23944+P43140); experiment: Activity at rat alpha1adrenergic receptor at 10 uM
Cytochrome P450 2C19 = Cytochrome P450 2C19 (Homo sapiens, UniProt P33261); experiment: Inhibition of CYP2C19; format: ADME
[10] = target: Adenosine receptor A2a (Homo sapiens) (UniProt P29274); experiment: Activity at human A2a receptor at 10 uM
[11] = target: fMet-Leu-Phe receptor (Homo sapiens) (UniProt P21462); experiment: Activity at human FPR1 receptor at 10 uM
[12] = target: Prokineticin receptor 1 (Mus musculus) (UniProt Q9JKL1); experiment: Activity at mouse GPR73 receptor at 10 uM
[13] = target: Sodium-dependent noradrenaline transporter (Homo sapiens) (UniProt P23975); experiment: Activity at human NET receptor at 10 uM
[14] = target: 5-hydroxytryptamine receptor 2A (Homo sapiens) (UniProt P28223); experiment: Activity at 5-HT2a receptor at 10 uM
Cannabinoid receptor 1 = Cannabinoid receptor 1 (Homo sapiens, UniProt P21554); experiment: Displacement of [3H]-CP55,940 from human CB1 receptor expressed in HEK293 cells; format: cell-based
[15] = target: Estrogen receptor (Homo sapiens) (UniProt P03372); experiment: Activity at human ERalpha receptor at 10 uM
[16] = Activity at Nav site2 receptor at 10 uM
[17] = Ratio of drug uptake in brain to plasma of Sprague-Dawley rat at 1 mg/kg, sc; format: ADME, organism-based; set-up: dose 1 mg/kg, route subcutaneous; details: read-out: BPR
[18] = target: Melanocortin receptor 4 (Homo sapiens) (UniProt P32245); experiment: Activity at human MC4 receptor at 10 uM
[19] = Activity at L-Type Calcium channel at 10 uM
Rattus norvegicus = experiment: Volume of distribution at steady state in po dosed Sprague-Dawley rat; format: ADME, organism-based; details: in vivo
[20] = target: Muscarinic acetylcholine receptor M3 (Homo sapiens) (UniProt P20309); experiment: Activity at human M3 receptor at 10 uM
[21] = target: Glucagon-like peptide 2 receptor (Homo sapiens) (UniProt O95838); experiment: Activity at human GLP2 receptor at 10 uM
[22] = target: Glucagon-like peptide 1 receptor (Homo sapiens) (UniProt P43220); experiment: Activity at human GLP1 receptor at 10 uM
[23] = target: Adenosine receptor A3 (Rattus norvegicus) (UniProt P28647); experiment: Activity at rat A3 receptor at 10 uM
[24] = target: Motilin receptor (Homo sapiens) (UniProt O43193); experiment: Activity at human Mtl receptor at 10 uM
[25] = target: Calcitonin gene-related peptide type 1 receptor (Homo sapiens) (UniProt Q16602); experiment: Activity at human CGRP receptor at 10 uM

Sequence of fMet-Leu-Phe receptor (Homo sapiens) (P21462 whole entry): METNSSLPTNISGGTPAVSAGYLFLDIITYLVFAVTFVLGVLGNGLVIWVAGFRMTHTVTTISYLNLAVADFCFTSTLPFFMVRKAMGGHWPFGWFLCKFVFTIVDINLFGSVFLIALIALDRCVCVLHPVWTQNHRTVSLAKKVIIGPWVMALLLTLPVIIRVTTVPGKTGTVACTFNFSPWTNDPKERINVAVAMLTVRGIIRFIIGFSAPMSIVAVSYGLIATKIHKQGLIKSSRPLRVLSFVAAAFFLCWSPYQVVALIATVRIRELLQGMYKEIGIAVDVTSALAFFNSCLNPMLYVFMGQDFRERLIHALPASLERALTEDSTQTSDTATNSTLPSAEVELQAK
Sequence of Cytochrome P450 2C9 (P11712 whole entry): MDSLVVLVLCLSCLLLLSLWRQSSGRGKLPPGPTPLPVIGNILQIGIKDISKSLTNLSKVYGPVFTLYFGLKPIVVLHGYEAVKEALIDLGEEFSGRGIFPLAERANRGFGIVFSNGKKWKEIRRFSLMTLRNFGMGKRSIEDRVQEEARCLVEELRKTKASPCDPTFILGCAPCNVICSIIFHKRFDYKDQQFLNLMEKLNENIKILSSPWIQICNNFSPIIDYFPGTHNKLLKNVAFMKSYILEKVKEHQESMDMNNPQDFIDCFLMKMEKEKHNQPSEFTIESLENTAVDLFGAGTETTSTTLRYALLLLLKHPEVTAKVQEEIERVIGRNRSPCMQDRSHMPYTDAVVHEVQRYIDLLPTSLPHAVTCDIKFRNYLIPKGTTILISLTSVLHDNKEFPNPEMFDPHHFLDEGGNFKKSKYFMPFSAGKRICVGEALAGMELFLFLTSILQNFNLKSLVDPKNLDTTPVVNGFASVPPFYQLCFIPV
Sequence of Muscarinic acetylcholine receptor M2 (Homo sapiens) (P08172 whole entry): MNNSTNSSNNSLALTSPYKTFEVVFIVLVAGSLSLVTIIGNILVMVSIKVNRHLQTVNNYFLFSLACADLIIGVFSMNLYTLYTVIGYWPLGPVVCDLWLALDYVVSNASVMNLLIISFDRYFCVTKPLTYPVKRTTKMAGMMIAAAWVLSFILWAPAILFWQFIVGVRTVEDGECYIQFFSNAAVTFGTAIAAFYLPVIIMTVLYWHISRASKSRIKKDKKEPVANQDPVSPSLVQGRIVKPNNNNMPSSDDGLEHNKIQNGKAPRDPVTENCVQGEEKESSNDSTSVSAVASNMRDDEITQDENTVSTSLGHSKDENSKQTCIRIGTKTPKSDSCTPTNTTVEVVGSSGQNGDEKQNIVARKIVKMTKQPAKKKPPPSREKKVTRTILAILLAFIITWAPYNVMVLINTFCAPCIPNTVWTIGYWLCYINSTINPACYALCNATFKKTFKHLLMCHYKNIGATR
Sequence of Neuromedin-K receptor (Homo sapiens) (P29371 whole entry): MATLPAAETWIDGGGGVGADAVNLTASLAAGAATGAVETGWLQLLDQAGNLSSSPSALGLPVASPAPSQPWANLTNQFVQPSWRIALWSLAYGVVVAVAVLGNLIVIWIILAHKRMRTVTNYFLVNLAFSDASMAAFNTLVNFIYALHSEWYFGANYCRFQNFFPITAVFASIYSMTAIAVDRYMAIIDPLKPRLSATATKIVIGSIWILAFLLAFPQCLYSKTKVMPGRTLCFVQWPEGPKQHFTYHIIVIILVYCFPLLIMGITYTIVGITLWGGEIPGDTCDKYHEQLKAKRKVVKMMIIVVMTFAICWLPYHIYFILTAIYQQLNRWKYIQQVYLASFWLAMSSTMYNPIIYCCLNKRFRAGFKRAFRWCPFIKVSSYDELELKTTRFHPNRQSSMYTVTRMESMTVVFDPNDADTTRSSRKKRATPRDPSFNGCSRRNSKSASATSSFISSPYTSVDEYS
Sequence of Melanocortin receptor 4 (Homo sapiens) (P32245 whole entry): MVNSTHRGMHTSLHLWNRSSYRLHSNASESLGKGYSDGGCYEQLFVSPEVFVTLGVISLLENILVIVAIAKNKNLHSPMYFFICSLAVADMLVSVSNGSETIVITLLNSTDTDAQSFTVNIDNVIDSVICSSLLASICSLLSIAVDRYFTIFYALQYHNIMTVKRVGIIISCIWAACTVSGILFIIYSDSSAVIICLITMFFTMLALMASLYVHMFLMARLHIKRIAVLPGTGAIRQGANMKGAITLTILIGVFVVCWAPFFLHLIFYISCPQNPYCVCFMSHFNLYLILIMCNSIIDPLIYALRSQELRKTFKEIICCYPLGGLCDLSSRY
Sequence of Cannabinoid receptor 1 (P21554 whole entry): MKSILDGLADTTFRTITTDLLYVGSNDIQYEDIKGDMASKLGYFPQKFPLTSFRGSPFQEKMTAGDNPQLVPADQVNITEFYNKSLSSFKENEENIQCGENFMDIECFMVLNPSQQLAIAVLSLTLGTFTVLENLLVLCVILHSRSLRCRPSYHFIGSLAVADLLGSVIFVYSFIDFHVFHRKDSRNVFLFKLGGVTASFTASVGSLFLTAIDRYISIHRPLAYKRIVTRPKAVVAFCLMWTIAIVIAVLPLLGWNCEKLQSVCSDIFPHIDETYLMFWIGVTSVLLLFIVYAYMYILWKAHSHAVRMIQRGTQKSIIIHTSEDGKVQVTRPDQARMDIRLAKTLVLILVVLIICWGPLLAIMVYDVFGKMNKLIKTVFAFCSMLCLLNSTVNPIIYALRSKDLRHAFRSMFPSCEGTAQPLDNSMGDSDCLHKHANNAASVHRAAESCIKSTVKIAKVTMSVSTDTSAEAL
Sequence of Adenosine receptor A2a (Homo sapiens) (P29274 whole entry): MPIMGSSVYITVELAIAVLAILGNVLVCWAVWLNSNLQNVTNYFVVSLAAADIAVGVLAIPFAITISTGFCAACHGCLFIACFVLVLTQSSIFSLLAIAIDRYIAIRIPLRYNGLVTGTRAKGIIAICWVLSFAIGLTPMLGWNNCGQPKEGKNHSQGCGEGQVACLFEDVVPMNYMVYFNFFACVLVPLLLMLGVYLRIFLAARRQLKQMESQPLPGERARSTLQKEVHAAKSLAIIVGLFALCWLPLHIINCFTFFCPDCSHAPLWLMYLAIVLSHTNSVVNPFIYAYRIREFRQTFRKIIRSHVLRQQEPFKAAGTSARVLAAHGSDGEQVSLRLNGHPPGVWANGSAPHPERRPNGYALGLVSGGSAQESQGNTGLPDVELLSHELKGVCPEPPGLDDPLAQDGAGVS
Sequence of Prokineticin receptor 1 (Mus musculus) (Q9JKL1 whole entry): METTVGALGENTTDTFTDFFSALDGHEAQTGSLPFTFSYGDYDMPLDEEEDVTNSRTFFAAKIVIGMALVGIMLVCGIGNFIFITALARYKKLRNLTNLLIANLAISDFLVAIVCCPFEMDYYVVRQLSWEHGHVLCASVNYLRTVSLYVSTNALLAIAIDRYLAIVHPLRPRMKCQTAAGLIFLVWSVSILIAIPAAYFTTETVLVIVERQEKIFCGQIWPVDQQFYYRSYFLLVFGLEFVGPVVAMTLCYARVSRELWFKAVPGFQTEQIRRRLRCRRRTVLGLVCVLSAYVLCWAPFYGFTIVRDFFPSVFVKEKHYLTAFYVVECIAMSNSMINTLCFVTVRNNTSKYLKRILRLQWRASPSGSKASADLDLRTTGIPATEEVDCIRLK
Sequence of C-C chemokine receptor type 5 (Homo sapiens) (P51681 whole entry, looked up): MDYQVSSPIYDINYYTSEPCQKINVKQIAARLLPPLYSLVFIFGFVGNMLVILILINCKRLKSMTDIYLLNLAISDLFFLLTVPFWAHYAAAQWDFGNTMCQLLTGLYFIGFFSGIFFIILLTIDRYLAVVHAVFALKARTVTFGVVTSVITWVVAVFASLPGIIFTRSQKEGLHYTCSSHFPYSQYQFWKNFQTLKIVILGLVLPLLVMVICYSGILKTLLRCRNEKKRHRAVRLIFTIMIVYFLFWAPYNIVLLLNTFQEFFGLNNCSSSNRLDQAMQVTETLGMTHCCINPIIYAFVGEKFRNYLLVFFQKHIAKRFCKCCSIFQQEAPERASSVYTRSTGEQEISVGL
Sequence of Sodium-dependent noradrenaline transporter (Homo sapiens) (P23975 whole entry): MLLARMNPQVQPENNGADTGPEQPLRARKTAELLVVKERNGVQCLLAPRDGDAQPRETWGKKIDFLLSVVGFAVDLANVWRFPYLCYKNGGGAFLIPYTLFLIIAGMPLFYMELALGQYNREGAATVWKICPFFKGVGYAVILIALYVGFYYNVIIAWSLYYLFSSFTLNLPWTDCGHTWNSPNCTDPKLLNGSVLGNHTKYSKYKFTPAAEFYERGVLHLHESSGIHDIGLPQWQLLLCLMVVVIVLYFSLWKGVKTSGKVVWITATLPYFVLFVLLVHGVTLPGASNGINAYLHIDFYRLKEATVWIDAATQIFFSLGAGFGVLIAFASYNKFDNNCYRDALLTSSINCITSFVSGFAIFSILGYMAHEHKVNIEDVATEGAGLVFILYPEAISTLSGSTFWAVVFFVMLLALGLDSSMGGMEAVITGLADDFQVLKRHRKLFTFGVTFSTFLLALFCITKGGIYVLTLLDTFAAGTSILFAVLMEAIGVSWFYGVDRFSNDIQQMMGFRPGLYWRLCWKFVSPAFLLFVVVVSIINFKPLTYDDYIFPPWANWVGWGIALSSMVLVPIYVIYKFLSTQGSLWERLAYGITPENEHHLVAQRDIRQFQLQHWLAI
Sequence of Motilin receptor (Homo sapiens) (O43193 whole entry): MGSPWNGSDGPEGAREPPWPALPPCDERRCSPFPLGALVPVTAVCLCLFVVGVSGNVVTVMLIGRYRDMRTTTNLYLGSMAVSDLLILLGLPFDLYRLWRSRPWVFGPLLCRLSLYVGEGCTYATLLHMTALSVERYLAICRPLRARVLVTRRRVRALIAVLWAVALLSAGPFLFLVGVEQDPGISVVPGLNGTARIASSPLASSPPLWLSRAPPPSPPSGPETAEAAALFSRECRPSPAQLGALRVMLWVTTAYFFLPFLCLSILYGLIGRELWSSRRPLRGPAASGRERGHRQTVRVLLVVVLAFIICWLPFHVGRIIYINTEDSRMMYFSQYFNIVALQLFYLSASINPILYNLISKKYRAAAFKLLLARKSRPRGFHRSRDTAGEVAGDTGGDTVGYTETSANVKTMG

CCS(=O)(=O)n1c2c(c3cc(C(=O)N4CCC(C)CC4)ccc31)CN(C1CCOCC1)CC2
0.07: Kp [17]
0.12 µM: Ki (Cannabinoid receptor 1)
> 10 µM: IC50 [4]
> 20 µM: IC50 (Cytochrome P450 2C9) | IC50 (Cytochrome P450 3A4) | IC50 (Cytochrome P450 1A2) | IC50 (Cytochrome P450 2C19)
1.2 L/kg: Vdss (Rattus norvegicus)
< 50%: Activity [1] | Activity [2] | Activity [5] | Activity [6] | Activity [7] | Activity [8] | Activity [9] | Activity [10] | Activity [11] | Activity [12] | Activity [13] | Activity [14] | Activity [15] | Activity [16] | Activity [18] | Activity [19] | Activity [20] | Activity [21] | Activity [22] | Activity [23] | Activity [24] | Activity [25]
0.05: Kp [3]
